High-throughput results deposited in PubChem by The Scripps Research Institute Molecular Screening Center.
In the library only some 2.3% were active in any assay of this set; here they are far more common.
SIAE primary – inhibitors of human sialic acid acetylesterase SIAE. SIAE FP-Rh probe binding, fluorescence polarization. inhibition, % at 9.66 µM. 370,000 tested, 0.69% active. AID 1053197;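 active = inhibition above a cutoff: mean of compounds within the control limits plus 3 SD of those, cut at about 17% in these data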;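 note: 0% = plate median of compound wells and 100% = probe without SIAE protein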
Target sequence (Q9HAT2 whole entry, looked up): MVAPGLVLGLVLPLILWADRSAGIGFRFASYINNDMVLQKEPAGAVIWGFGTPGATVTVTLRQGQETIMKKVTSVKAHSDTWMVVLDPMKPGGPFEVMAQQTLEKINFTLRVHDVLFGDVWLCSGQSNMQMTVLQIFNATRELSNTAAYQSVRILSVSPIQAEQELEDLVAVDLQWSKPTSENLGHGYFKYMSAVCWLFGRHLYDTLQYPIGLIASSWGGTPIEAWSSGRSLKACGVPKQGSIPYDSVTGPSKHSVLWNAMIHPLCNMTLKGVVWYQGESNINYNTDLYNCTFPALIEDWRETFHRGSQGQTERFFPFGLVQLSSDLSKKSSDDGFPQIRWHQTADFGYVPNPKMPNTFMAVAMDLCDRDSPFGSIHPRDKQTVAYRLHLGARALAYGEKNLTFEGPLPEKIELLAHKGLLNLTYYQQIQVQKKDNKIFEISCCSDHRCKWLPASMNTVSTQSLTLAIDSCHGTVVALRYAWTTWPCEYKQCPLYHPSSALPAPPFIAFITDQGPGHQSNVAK
ABHD4 inh – inhibits mouse alpha/beta hydrolase domain 4; Q8VD66; purified mABHD4, FP-Rh probe fluorescence polarization; inhibition, % at 8.92 µM; 370,000 tested, 0.54% active; AID 720543;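 active = inhibition exceeding the mean over every tested compound plus 3 SD, cut at about 30% in these data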;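 note: 0% = plate median of compound wells and 100% = S159A mutant with DMSO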
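Assay system: mABHD4 protein; medium: HEPES pH 7.0, NaCl, Pluronic buffer; dosing: 8.92 µM, single dose; schedule: 45 min + 60 min at 25 °C; signal: FP readout, ex 525 nm / em 598 nm; read-out: normalized percent inhibition of probe labeling; repeats: single replicate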
pPAFAH FP inh – pPAFAH (human) enzyme inhibition | recombinant pPAFAH, FP-rhodamine probe fluorescence polarization | 330,000 tested, 1.5% active | inhibition, % at 3.39 µM | Q13093;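 active = inhibition above the mean inhibition across the screen plus 3 SD, cut at about 25% in these data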;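 note: inhibitors block binding of the rhodamine activity-based probe so polarization drops; 0% = enzyme with DMSO and 100% = wells lacking pPAFAH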
HTRA1 inhibitor – HTRA1 (human) protease inhibition | Q92743 | recombinant HTRA1, FP-rhodamine activity-based probe, fluorescence polarization | inhibition, % at 5.96 µM | 340,000 tested, 0.5% active; in the data active = inhibition above about 36%;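 note: 0% = enzyme with DMSO and 100% = wells lacking enzyme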
TCR CD3 inh – human TCR-CD3 binding inhibition | inhibition, % at 9.4 µM | 360,000 tested, 0.37% active | TAMRA-labeled TCR probe fluorescence, biochemical | AID 651800; in the data active = inhibition above about 19%;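 note: recombinant mutant TCR 2C K166C tagged with TAMRA read by polarization; 0% = receptor in buffer alone and 100% = receptor with positive control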
ABHD4 confirm – confirmation of mouse ABHD4 inhibitors; shares compounds with ABHD4 inh; purified mABHD4, FP-Rh probe fluorescence polarization; inhibition, % at 8.92 µM; 1,800 tested, 55% active; AID 720658;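 active = mean inhibition across replicates above the hit cutoff set in the primary screen, cut at about 30% in these data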;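 note: 0% = wild-type ABHD4 with DMSO and 100% = catalytically dead S159A mutant with DMSO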
The depositor's hits bear a star; x = not tested or not shown.

SMILES	SIAE primary	ABHD4 inh	pPAFAH FP inh	HTRA1 inhibitor	TCR CD3 inh	ABHD4 confirm
NC(=S)N/N=C1\c2ccccc2-c2c(C(=O)O)cccc21	-29.2	41.9*	22.1	-1.8	9.1	47.1*
O=S1(=O)c2ccc(N3CC[C@H](O)C3)cc2O[C@@H]2CCN1C2	-0.5	-4.3	x	x	x	x
COc1ccc(C(=O)NNC(=S)NC(=O)c2ccco2)cc1	0.3	9.4	0.9	9.9	11.6	x
CCOC(=O)c1ccc(NC2=CC(=O)C(=O)c3ccccc32)cc1	7.4	30.0*	17.2	8.7	15.4	43.7*
COc1ccc(C(=O)Nc2cc(OC)c(Cl)cc2OC)cc1	-0.3	-3.2	3.4	-0.8	-0.6	x
O=C(N/N=C/c1cn(-c2ccccc2)nc1-c1cc2ccccc2o1)c1ccccc1Br	1.4	-17.0	-9.0	-41.5	-1.1	x
NS(=O)(=O)c1ccc(-c2ccc(/C=C3\SC(=S)N(C4CCS(=O)(=O)C4)C3=O)o2)cc1 (stereo not drawn)	2.7	29.7*	24.8*	5.1	-14.4	-7.0
O=C(Nc1ccc2c(c1)OCO2)N1CCC(c2nc3ccc(Cl)cc3[nH]2)CC1	0.3	7.5	x	x	x	x
Cc1nn(-c2cccc(Cl)c2)c2c1C(c1cccnc1)C(C#N)=C(N)O2 (stereo not drawn)	10.2	30.6*	14.5	23.0	-1.2	5.8
COc1ccc(N2CCOCC2)c(NC(=O)c2ccc(Br)o2)c1	5.6	11.5	1.7	-9.6	5.0	x
O=c1cc(CSc2nnnn2-c2ccccc2)[nH]c2[nH]n(-c3ccccc3)c(=O)c12	9.1	32.2*	23.6	22.4	3.7	4.7
O=C1C(NC(=O)C(F)(F)Br)CCCCN1Cc1cccc(C(F)(F)F)c1 (stereo not drawn)	-2.1	-5.7	x	x	x	x
CCc1cc2c(-c3ccccc3)cc(=O)oc2cc1OCC(C)=O	-2.5	-0.2	15.2	-8.0	-9.9	x
N[C@@H](Cc1cc(I)c(O)c(I)c1)C(=O)O	-17.1	51.0*	-3.1	30.7	13.8	80.4*
Cc1ccc(-n2nc(C)c3c2OC(N)=C(C#N)C3c2ccc(F)cc2)cc1 (stereo not drawn)	1.6	36.5*	10.5	23.9	4.8	10.5
O=C(CCCN1C(=O)/C(=C\c2cccs2)SC1=S)Nc1cccc(C(=O)O)c1	1.5	-3.4	8.0	7.4	3.1	x
CCOC(=O)c1c(CSc2ccc(C)cc2)n(C)c2cc(Br)c(O)c(CN(C)C)c12	6.2	40.4*	5.9	-2.5	0.3	22.8
CCCCOc1cccc(C(=O)NCCc2ccccc2-c2ccccc2CCC(=O)NCc2ccccc2)c1	4.2	-1.8	x	x	x	x
CCCCC(=O)N(C)c1c(CC)nc2c(OCc3cc(Cl)cc(Cl)c3)cccn12	-1.5	5.1	x	x	0.0	x
CCCNc1c(NC(C)=O)c(=O)oc2ccccc12	1.2	2.8	0.4	2.6	8.7	x
C=CCN1[C@@H](C)COc2cccc(F)c2S1(=O)=O	0.2	8.2	x	x	x	x
CCOC(=O)c1c(CSc2ccccc2)n(C)c2cc(Br)c(O)c(CN(C)C)c12	8.0	39.3*	1.5	-6.4	3.3	8.7
CCCSC1=N/C(=C\c2ccc([N+](=O)[O-])o2)C(=O)S1	15.1	38.4*	x	17.9	9.1	7.0
COc1ccccc1CCNS(=O)(=O)CCNC(=O)c1ccccc1	1.7	-0.7	3.8	-5.3	1.2	x
CCOC(=O)c1c(C)oc2ccc(OC(=O)N3CCOCC3)cc12	2.4	39.8*	19.4	-1.7	5.7	39.8*
SMILES	SIAE primary	ABHD4 inh	pPAFAH FP inh	HTRA1 inhibitor	TCR CD3 inh	ABHD4 confirm
NS(=O)(=O)c1ccc(CCNC(=O)CN2C(=O)NC(c3ccccc3)(c3ccccc3)C2=O)cc1	-2.0	49.1*	1.4	-0.1	-1.6	20.9
CCOc1cccc(C=NNc2ccc(S(=O)(=O)Nc3ccccc3C(=O)O)cc2[N+](=O)[O-])c1O	-0.7	61.9*	30.1*	14.0	2.6	66.1*
CC1CCN(c2ccc(C(=O)O)cc2NS(=O)(=O)c2ccc(Cl)s2)CC1	5.9	37.7*	x	x	x	43.8*
CC(=O)Oc1ccc(C(=O)OCC(=O)c2c(N)n(C)c(=O)n(C)c2=O)cc1OC(C)=O	5.1	45.6*	7.3	12.7	0.0	3.9
Cc1nn(-c2ccccc2)c2c1C(c1ccc([N+](=O)[O-])cc1)C(C#N)=C(N)O2 (stereo not drawn)	9.4	41.7*	5.3	11.5	-6.6	11.1
COc1cc(C#Cc2ccc3cc(C(C)(C)O)oc(=O)c3c2)cc(OC)c1	-0.5	-9.2	-2.8	-25.7	5.1	x
Oc1ccc(NC(=S)Nc2ccc(F)cc2)cc1	5.0	33.3*	8.6	15.7	8.1	2.7
Cc1cc(C(=O)N/N=C/c2cccc([N+](=O)[O-])c2)c2ccccc2n1	3.4	3.9	-10.1	-3.1	-4.8	x
CC(C)=C1C(=O)NN(c2ccc(F)c(Cl)c2)C1=O	3.9	31.9*	23.3	7.7	3.6	8.0
O=C(C1=C(O)C(=O)N(CCc2ccccc2)C1c1cccnc1)c1ccco1 (stereo not drawn)	6.2	2.5	-6.1	0.9	-1.8	x
CCN(CC)c1ccc(/C=N/Nc2nc3ccccc3[nH]2)c(O)c1	28.4*	30.9*	19.3	16.9	-2.8	80.1*
CCOC(=O)c1c(CSc2ccsc2)n(C)c2cc(Br)c(O)c(CN(C)C)c12	7.7	29.6*	3.4	-4.8	6.6	1.7
CNC[C@H](Cc1ccccc1)NC[C@@H](Cc1cccc2ccccc12)NCCc1ccc(C)cc1	-0.3	49.4*	2.5	0.6	2.1	48.6*
CCCCCn1c(CN2CCN(C)CC2)nc2c1c(=O)n(C)c(=O)n2C	1.8	30.0*	-0.7	4.9	-3.1	-15.9
CCOc1cc(N2CCOCC2)c(OCC)cc1NC(=O)CN1CCc2ccccc2C1	6.4	30.9*	6.9	4.8	-3.1	15.1
COc1ccc(-n2c(C)cc(/C=C3\SC(=S)NC3=O)c2C)cc1	-1.1	7.3	15.5	-7.3	1.6	x
CSc1ccc(C=NNc2ccc(S(=O)(=O)Nc3ccccc3C(=O)O)cc2[N+](=O)[O-])cc1	12.0	32.2*	22.3	16.0	-1.2	77.5*
CCCCC[C@H](C)N1C[C@@H](COCc2ccccc2)Oc2cc(N3CC[C@H](O)C3)ccc2S1(=O)=O	4.3	-12.1	x	x	0.5	x
COc1ccc(S(=O)(=O)Nc2nnc(CC(C)C)s2)cc1	-5.3	-3.7	0.0	-2.8	5.0	x
O=C(NCc1cccc(F)c1)c1[nH]c(C(F)(F)F)nc1-c1ccccc1	-8.8	-5.2	x	x	3.0	x
CC(C)N(Cc1cn(Cc2ccccc2)nn1)S(=O)(=O)c1ccccc1Br	1.3	-1.7	x	x	x	x
O=C1C[C@@H](O)[C@H](O)c2cccc(O)c21	-6.0	34.7*	x	x	x	19.1
N=C1/C(=C\c2ccc(-c3ccc(C(=O)O)cc3)o2)C(=O)N=C2SC=C(c3ccccc3)N12	-19.3	-3.7	x	-4.4	4.1	x
CCOC(=O)c1ccc(N2NC(=O)/C(=C/c3ccc(OC(=O)c4ccco4)c(OC)c3)C2=O)cc1	3.7	33.0*	11.1	x	-1.5	11.9
COc1ccc2c(c1)Sc1ccc(Cl)cc1N2	2.4	33.9*	x	x	x	34.4*
O=C1N[C@@H](Cc2ccccc2)COC(=O)[C@@H](Cc2ccc(F)cc2)CC/C=C/C[C@@H]1CC(=O)N(CCO)Cc1ccccc1	-3.8	-7.0	9.3	-31.2	-9.2	x
CCc1noc(C)c1C(=O)N(C)CC(=O)Nc1ccc(Br)cc1C	1.8	41.0*	-1.6	-2.1	-2.3	1.8
